Assay results as given in ChEMBL document CHEMBL4715745, “Synthesis and biological evaluation of novel FK228 analogues as potential isoform selective HDAC inhibitors” (Eur J Med Chem, 2016).

What was measured:
Histone deacetylase 1 = Histone deacetylase 1 (Homo sapiens, UniProt Q13547); assay: Inhibition of human HDAC1 expressed in 293T cells using Ac-KGLGK(Ac)-MCA as substrate incubated for 30 mins in presence of 0.1 mM DTT by fluorescence plate reader assay; set-up: species or system HEK293T
[1] = target: T1, Protein deacetylase HDAC6 (Mus musculus, UniProt Q9Z2V5); assay: Inhibition of mouse HDAC6 expressed in 293T cells using Ac-KGLGK(Ac)-MCA as substrate incubated for 30 mins in presence of 0.1 mM DTT by fluorescence plate reader assay; set-up: species or system HEK293T
T1 sequence (Q9Z2V5 whole entry): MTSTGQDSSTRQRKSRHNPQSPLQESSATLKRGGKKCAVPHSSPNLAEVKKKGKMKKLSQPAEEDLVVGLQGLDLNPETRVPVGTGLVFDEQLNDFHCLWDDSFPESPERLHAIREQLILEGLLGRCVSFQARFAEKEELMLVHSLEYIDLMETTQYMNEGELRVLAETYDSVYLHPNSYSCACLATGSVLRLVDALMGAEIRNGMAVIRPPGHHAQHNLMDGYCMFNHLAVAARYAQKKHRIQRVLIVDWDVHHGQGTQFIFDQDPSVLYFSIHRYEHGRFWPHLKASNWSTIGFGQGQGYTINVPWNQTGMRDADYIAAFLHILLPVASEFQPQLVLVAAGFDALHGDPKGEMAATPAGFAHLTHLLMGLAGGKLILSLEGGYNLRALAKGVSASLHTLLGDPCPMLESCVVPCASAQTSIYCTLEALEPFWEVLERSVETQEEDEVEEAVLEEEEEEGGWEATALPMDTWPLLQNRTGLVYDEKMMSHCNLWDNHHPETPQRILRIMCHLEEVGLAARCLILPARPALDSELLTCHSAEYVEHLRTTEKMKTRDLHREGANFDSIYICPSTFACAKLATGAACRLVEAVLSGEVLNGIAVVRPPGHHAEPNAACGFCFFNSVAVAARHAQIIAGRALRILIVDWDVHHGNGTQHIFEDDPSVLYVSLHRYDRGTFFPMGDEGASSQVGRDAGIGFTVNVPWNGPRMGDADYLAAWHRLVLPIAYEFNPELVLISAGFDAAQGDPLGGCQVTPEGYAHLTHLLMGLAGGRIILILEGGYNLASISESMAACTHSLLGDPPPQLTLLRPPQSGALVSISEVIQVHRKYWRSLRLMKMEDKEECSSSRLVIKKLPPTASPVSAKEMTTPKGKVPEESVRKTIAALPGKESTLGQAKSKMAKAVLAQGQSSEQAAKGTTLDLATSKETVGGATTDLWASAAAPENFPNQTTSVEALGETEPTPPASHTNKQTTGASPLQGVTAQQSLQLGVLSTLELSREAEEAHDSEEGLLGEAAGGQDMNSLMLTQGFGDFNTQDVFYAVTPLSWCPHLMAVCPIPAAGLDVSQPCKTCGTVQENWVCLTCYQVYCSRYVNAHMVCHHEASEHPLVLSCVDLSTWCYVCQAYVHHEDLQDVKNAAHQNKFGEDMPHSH
Method in brief: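 HDAC enzyme assay run in the presence of 0.1 mM dithiothreitol (DTT); IC₅₀ determined.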

[2] = Selectivity index, ratio of IC50 for mouse HDAC6 expressed in 293T cells to IC50 for human HDAC1 expressed in 293T cells using Ac-KGLGK(Ac)-MCA as substrate incubated for 30 mins in presence of 0.1 mM DTT by fluorescence plate reader assay; conditions: 0.5 h
Method in brief: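 Ratio of HDAC6 IC₅₀ to HDAC1 IC₅₀, taken as selectivity for class I HDAC1 over class II HDAC6. Both enzyme assays were run in the presence of 0.1 mM DTT.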

[3] = Growth inhibition of human HBC4 cells measured after 48 hrs by sulforhodamine B assay; type: functional
Method in brief: (§1)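 Panel of 39 human cancer cell lines tested at the Japanese Foundation for Cancer Research. Five concentrations per compound, spanning 10⁻¹¹–10⁻⁷ M, 10⁻¹⁰–10⁻⁶ M or 10⁻⁸–10⁻⁴ M, were used to build dose-response curves. GI₅₀ is the concentration giving 50% growth inhibition relative to control.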

[4] = Growth inhibition of human BSY1 cells measured after 48 hrs by sulforhodamine B assay; type: functional; conditions: BSY-1; method in brief: as §1
[5] = Growth inhibition of human HBC5 cells measured after 48 hrs by sulforhodamine B assay; type: functional; method in brief: as §1
MCF7 = assay: Growth inhibition of human MCF7 cells measured after 48 hrs by sulforhodamine B assay; type: functional; method in brief: as §1
MDA-MB-231 = assay: Growth inhibition of human MDA-MB-231 cells measured after 48 hrs by sulforhodamine B assay; type: functional; method in brief: as §1
U-251 = assay: Growth inhibition of human U-251 cells measured after 48 hrs by sulforhodamine B assay; type: functional; method in brief: as §1
SF-268 = assay: Growth inhibition of human SF-268 cells measured after 48 hrs by sulforhodamine B assay; type: functional; method in brief: as §1
SF-295 = assay: Growth inhibition of human SF-295 cells measured after 48 hrs by sulforhodamine B assay; type: functional; method in brief: as §1
SF-539 = assay: Growth inhibition of human SF-539 cells measured after 48 hrs by sulforhodamine B assay; type: functional; method in brief: as §1
SNB-75 = assay: Growth inhibition of human SNB-75 cells measured after 48 hrs by sulforhodamine B assay; type: functional; method in brief: as §1
SNB-78 = assay: Growth inhibition of human SNB-78 cells measured after 48 hrs by sulforhodamine B assay; type: functional; method in brief: as §1
HCC 2998 = assay: Growth inhibition of human HCC 2998 cells measured after 48 hrs by sulforhodamine B assay; type: functional; method in brief: as §1
KM12 = assay: Growth inhibition of human KM12 cells measured after 48 hrs by sulforhodamine B assay; type: functional; method in brief: as §1
HT-29 = assay: Growth inhibition of human HT-29 cells measured after 48 hrs by sulforhodamine B assay; type: functional; method in brief: as §1
HCT-15 = assay: Growth inhibition of human HCT-15 cells measured after 48 hrs by sulforhodamine B assay; type: functional; method in brief: as §1
HCT-116 = assay: Growth inhibition of human HCT-116 cells measured after 48 hrs by sulforhodamine B assay; type: functional; method in brief: as §1
NCI-H23 = assay: Growth inhibition of human NCI-H23 cells measured after 48 hrs by sulforhodamine B assay; type: functional; method in brief: as §1
NCI-H226 = assay: Growth inhibition of human NCI-H226 cells measured after 48 hrs by sulforhodamine B assay; type: functional; method in brief: as §1
NCI-H522 = assay: Growth inhibition of human NCI-H522 cells measured after 48 hrs by sulforhodamine B assay; type: functional; method in brief: as §1
NCI-H460 = assay: Growth inhibition of human NCI-H460 cells measured after 48 hrs by sulforhodamine B assay; type: functional; method in brief: as §1
A549 = assay: Growth inhibition of human A549 cells measured after 48 hrs by sulforhodamine B assay; type: functional; method in brief: as §1
DMS-273 = assay: Growth inhibition of human DMS-273 cells measured after 48 hrs by sulforhodamine B assay; type: functional; method in brief: as §1
DMS-114 = assay: Growth inhibition of human DMS-114 cells measured after 48 hrs by sulforhodamine B assay; type: functional; method in brief: as §1
LOX IMVI = assay: Growth inhibition of human LOX IMVI cells measured after 48 hrs by sulforhodamine B assay; type: functional; method in brief: as §1
OVCAR-3 = assay: Growth inhibition of human OVCAR-3 cells measured after 48 hrs by sulforhodamine B assay; type: functional; method in brief: as §1
OVCAR-4 = assay: Growth inhibition of human OVCAR-4 cells measured after 48 hrs by sulforhodamine B assay; type: functional; method in brief: as §1
OVCAR-5 = assay: Growth inhibition of human OVCAR-5 cells measured after 48 hrs by sulforhodamine B assay; type: functional; method in brief: as §1
OVCAR-8 = assay: Growth inhibition of human OVCAR-8 cells measured after 48 hrs by sulforhodamine B assay; type: functional; method in brief: as §1
SK-OV-3 = assay: Growth inhibition of human SK-OV-3 cells measured after 48 hrs by sulforhodamine B assay; type: functional; method in brief: as §1
RXF 631 = assay: Growth inhibition of human RXF 631 cells measured after 48 hrs by sulforhodamine B assay; type: functional; method in brief: as §1
ACHN = assay: Growth inhibition of human ACHN cells measured after 48 hrs by sulforhodamine B assay; type: functional; method in brief: as §1
St-4 = assay: Growth inhibition of human St-4 cells measured after 48 hrs by sulforhodamine B assay; type: functional; method in brief: as §1
MKN-1 = assay: Growth inhibition of human MKN-1 cells measured after 48 hrs by sulforhodamine B assay; type: functional; method in brief: as §1
MKN-7 = assay: Growth inhibition of human MKN-7 cells measured after 48 hrs by sulforhodamine B assay; type: functional; method in brief: as §1
MKN-28 = assay: Growth inhibition of human MKN-28 cells measured after 48 hrs by sulforhodamine B assay; type: functional; method in brief: as §1
MKN-45 = assay: Growth inhibition of human MKN-45 cells measured after 48 hrs by sulforhodamine B assay; type: functional; method in brief: as §1
MKN-74 = assay: Growth inhibition of human MKN-74 cells measured after 48 hrs by sulforhodamine B assay; type: functional; method in brief: as §1
DU-145 = assay: Growth inhibition of human DU-145 cells measured after 48 hrs by sulforhodamine B assay; type: functional; method in brief: as §1
PC-3 = assay: Growth inhibition of human PC-3 cells measured after 48 hrs by sulforhodamine B assay; type: functional; method in brief: as §1

Sequence of Histone deacetylase 1 (Q13547 whole entry): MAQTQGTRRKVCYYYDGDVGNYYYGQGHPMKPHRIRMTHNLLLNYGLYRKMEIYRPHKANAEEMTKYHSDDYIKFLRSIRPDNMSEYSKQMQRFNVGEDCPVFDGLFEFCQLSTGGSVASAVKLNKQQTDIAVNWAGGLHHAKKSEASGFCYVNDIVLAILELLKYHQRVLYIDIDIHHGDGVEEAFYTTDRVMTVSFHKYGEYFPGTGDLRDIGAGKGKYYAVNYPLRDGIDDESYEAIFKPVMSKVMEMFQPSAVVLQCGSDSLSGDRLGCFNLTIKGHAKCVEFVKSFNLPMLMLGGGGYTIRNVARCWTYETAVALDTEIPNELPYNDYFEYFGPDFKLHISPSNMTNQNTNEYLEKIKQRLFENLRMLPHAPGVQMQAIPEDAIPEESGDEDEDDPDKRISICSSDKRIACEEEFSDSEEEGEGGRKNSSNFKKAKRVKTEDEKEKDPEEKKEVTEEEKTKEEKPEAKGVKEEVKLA

In the case of `CC(C)[C@H]1NC(=O)C[C@H]2/C=C/CCSSC[C@@H](NC1=O)C(=O)N[C@H](Cc1ccccc1)C(=O)NCC(=O)O2`, the IC50 (Histone deacetylase 1) is reported as 0.00054 µM, the IC50 [1] is reported as 0.0549 µM and the “Ratio IC50” value [2] is reported as 102. For the same compound, the GI50 [3] was 0.037 µM, the GI50 [4] was 0.036 µM and the GI50 [5] was 0.084 µM. The GI50 (MCF7) was 0.062 µM, the GI50 (MDA-MB-231) was 0.0087 µM and the GI50 (U-251) was 0.022 µM. For the same compound, the GI50 (SF-268) was 0.005 µM, the GI50 (SF-295) was 0.021 µM and the GI50 (SF-539) was 0.0033 µM. For the same compound, the GI50 (SNB-75) was 0.0087 µM, the GI50 (SNB-78) was 0.0086 µM and the GI50 (HCC 2998) was 0.0032 µM. For the same compound, the GI50 (KM12) was 0.0028 µM, the GI50 (HT-29) was 0.003 µM and the GI50 (HCT-15) was 0.1 µM. The GI50 (HCT-116) was 0.0026 µM, the GI50 (NCI-H23) was 0.0044 µM and the GI50 (NCI-H226) was 0.0048 µM. The GI50 (NCI-H522) was 0.00072 µM, the GI50 (NCI-H460) was 0.0062 µM and the GI50 (A549) was 0.0034 µM. It also gave a GI50 (DMS-273) of 0.02 µM, a GI50 (DMS-114) of 0.0041 µM and a GI50 (LOX IMVI) of 0.0022 µM. The GI50 (OVCAR-3) was 0.017 µM, the GI50 (OVCAR-4) was 0.027 µM and the GI50 (OVCAR-5) was 0.0068 µM. For the same compound, the GI50 (OVCAR-8) was 0.0046 µM, the GI50 (SK-OV-3) was 0.0024 µM and the GI50 (RXF 631) was 0.0079 µM. For the same compound, the GI50 (ACHN) was 0.024 µM, the GI50 (St-4) was 0.034 µM and the GI50 (MKN-1) was 0.0026 µM. For the same compound, the GI50 (MKN-7) was 0.035 µM, the GI50 (MKN-28) was 0.078 µM and the GI50 (MKN-45) was 0.064 µM. The GI50 (MKN-74) was 0.0059 µM, the GI50 (DU-145) was 0.0036 µM and the GI50 (PC-3) was 0.0057 µM.
For `CC(C)C[C@@H]1NC(=O)[C@H]2CSSCC/C=C/[C@H](CC(=O)N[C@H](C(C)C)C(=O)N2)OC(=O)CNC1=O`, the IC50 (Histone deacetylase 1) was 0.0114 µM, the IC50 [1] was 2.26 µM and the “Ratio IC50” value [2] was 198. It also gave a GI50 [3] of 1.4 µM, a GI50 [4] of 1.5 µM and a GI50 [5] of 1.7 µM. For the same compound, the GI50 (MCF7) was 1.6 µM, the GI50 (MDA-MB-231) was 1.2 µM and the GI50 (U-251) was 0.33 µM. For the same compound, the GI50 (SF-268) was 0.82 µM, the GI50 (SF-295) was 1.5 µM and the GI50 (SF-539) was 1.5 µM. The GI50 (SNB-75) was 1 µM, the GI50 (SNB-78) was 1.8 µM and the GI50 (HCC 2998) was 1.3 µM. It also gave a GI50 (KM12) of 1.1 µM, a GI50 (HT-29) of 0.69 µM and a GI50 (HCT-15) of 17 µM. For the same compound, the GI50 (HCT-116) was 0.34 µM, the GI50 (NCI-H23) was 1.2 µM and the GI50 (NCI-H226) was 1.6 µM. It also gave a GI50 (NCI-H522) of 0.2 µM, a GI50 (NCI-H460) of 1.1 µM and a GI50 (A549) of 0.72 µM. For the same compound, the GI50 (DMS-273) was 1.4 µM, the GI50 (DMS-114) was 0.68 µM and the GI50 (LOX IMVI) was 0.18 µM. The GI50 (OVCAR-3) was 1.5 µM, the GI50 (OVCAR-4) was 1.6 µM and the GI50 (OVCAR-5) was 1.2 µM. It also gave a GI50 (OVCAR-8) of 1.5 µM, a GI50 (SK-OV-3) of 1.5 µM and a GI50 (RXF 631) of 3.2 µM. For the same compound, the GI50 (ACHN) was 9.4 µM, the GI50 (St-4) was 2.1 µM and the GI50 (MKN-1) was 1.1 µM. It also gave a GI50 (MKN-7) of 1.8 µM, a GI50 (MKN-28) of 1.8 µM and a GI50 (MKN-45) of 2.2 µM. For the same compound, the GI50 (MKN-74) was 1.5 µM, the GI50 (DU-145) was 0.83 µM and the GI50 (PC-3) was 1.4 µM.
